ChEMBL document CHEMBL6134777, “Modulating polybasic character of galactose-based glycosylated antitumor ether lipids for enhanced cytotoxic response” (2025)
Active and inactive are the calls of the source. The rule behind the calls is not given here.

Legend:
MIA PaCa-2 [1] = test: Cytotoxicity against human MIA PaCa-2 cells assessed as cell death measured after 48 hrs; assay type: functional
In short: (§1)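 MIAPaCa-2 in DMEM with 10% FBS, 2.5% horse serum and penicillin/streptomycin, seeded at 7500 cells/well. After 24 h, treated 48 h with increasing drug concentrations from a 30 mM stock. PrestoBlue 10% v/v, 40-45 min, fluorescence 560/590 nm, blank-subtracted, relative to vehicle-treated cells. Two independent experiments, five wells per concentration.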

DU-145 [2] = test: Cytotoxicity against human DU-145 cells assessed as cell death measured after 48 hrs; assay type: functional
In short: (§2)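 DU-145 (5000 cells/well) or JIMT-1 (8000 cells/well) in DMEM with 10% FBS and penicillin/streptomycin. Plated cells rested 24 h, then received increasing drug concentrations (30 mM stock) for 48 h. Viability by PrestoBlue 10% v/v for 40-45 min, fluorescence ex 560/em 590 nm, blank-subtracted, relative to vehicle. Two independent experiments, five wells per concentration.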

JIMT-1 [3] = test: Cytotoxicity against human JIMT-1 cells assessed as cell death measured after 48 hrs; assay type: functional; in short: as §2
BT-474 [4] = test: Cytotoxicity against human BT-474 cells assessed as cell death measured after 48 hrs; assay type: functional
In short: (§3)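 BT-474 cells in DMEM/F12 with 10% FBS plus penicillin/streptomycin, 37°C, 5% CO2. Seeded at 10,500 cells/well and left 24 h, then exposed to rising drug concentrations (stock 30 mM) for 48 h. Read-out: PrestoBlue (10% v/v), 40-45 min, fluorescence ex 560/em 590 nm. Values are blank-subtracted and expressed relative to vehicle-treated cells. Two independent experiments, five wells per concentration.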

[5] = Potency index, ratio of monobasic GAEL IC50 to test compound IC50 for cytotoxicity against human MIAPaCa-2 cells assessed as cell death measured after 48 hrs; assay type: functional, MIA PaCa-2
[6] = Potency index, ratio of monobasic GAEL IC50 to test compound IC50 for cytotoxicity against human DU-145 cells assessed as cell death measured after 48 hrs; assay type: functional
[7] = Potency index, ratio of monobasic GAEL IC50 to test compound IC50 for cytotoxicity against human JIMT-1 cells assessed as cell death measured after 48 hrs; assay type: functional
MIA PaCa-2 [8] = test: Cytotoxicity against human MIAPaCa-2 cells assessed as cell death at 6 to 10 uM measured after 48 hrs; assay type: functional, cell-based; settings: dose 6-10 µM; in short: as §1
DU-145 [9] = test: Cytotoxicity against human DU-145 cells assessed as cell death at 6 to 10 uM measured after 48 hrs; assay type: functional, cell-based; settings: dose 6-10 µM; in short: as §2
JIMT-1 [10] = test: Cytotoxicity against human JIMT-1 cells assessed as cell death at 6 to 10 uM measured after 48 hrs; assay type: functional, cell-based; settings: dose 6-10 µM; in short: as §2
BT-474 [11] = test: Cytotoxicity against human BT-474 cells assessed as cell death at 6 to 10 uM measured after 48 hrs; assay type: functional, cell-based; settings: dose 6-10 µM; in short: as §3
MDA-MB-231 = test: Cytotoxicity against human MDA-MB-231 cells assessed as cell viability measured after 48 hrs by using PrestoBlue cell viability assay; assay type: functional
In short: (§4)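 DMEM with 10% FBS plus penicillin/streptomycin, 37°C, 5% CO2. Seeding per well: BxPC3 7500, COV362 7500, HEYC2 8000, HepG2 8000, MDA-MB-231 8000. After 24 h, drug added at increasing concentrations (30 mM stock) for 48 h. PrestoBlue 10% v/v for 40-45 min; fluorescence 560/590 nm, blank-subtracted, relative to vehicle. Two experiments, five wells each; CC50 by nonlinear regression.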

[12] = Cytotoxicity against human HEY C2 cells assessed as cell viability measured after 48 hrs by using PrestoBlue cell viability assay; assay type: functional; in short: as §4
[13] = Cytotoxicity against human COV362 cells assessed as cell viability measured after 48 hrs by using PrestoBlue cell viability assay; assay type: functional; in short: as §4
OVCAR-3 [14] = test: Cytotoxicity against human OVCAR-3 cells assessed as cell viability measured after 48 hrs by using PrestoBlue cell viability assay; assay type: functional
In short: (§5)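 OVCAR-3 in RPMI with 10% FBS, 0.01 mg/mL insulin and penicillin/streptomycin, seeded at 7500 cells/well. After 24 h, exposed 48 h to increasing drug concentrations (30 mM stock). PrestoBlue 10% v/v, 40-45 min, fluorescence ex 560/em 590 nm, blank-subtracted, relative to vehicle. Two experiments, five wells per concentration.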

HepG2 [15] = test: Cytotoxicity against human HepG2 cells assessed as cell viability measured after 48 hrs by using PrestoBlue cell viability assay; assay type: functional; in short: as §4
BXPC-3 = test: Cytotoxicity against human BXPC-3 cells assessed as cell viability measured after 48 hrs by using PrestoBlue cell viability assay; assay type: functional; in short: as §4
OVCAR-3 [16] = test: Cytotoxicity against human OVCAR-3 cells assessed as elimination of cells at 6 uM measured after 48 hrs by using PrestoBlue cell viability assay; assay type: functional; in short: as §5
HepG2 [17] = test: Cytotoxicity against human HepG2 cells assessed as elimination of cells at 6 uM measured after 48 hrs by using PrestoBlue cell viability assay; assay type: functional; in short: as §4
[18] = Cytotoxicity against human COV362 cells assessed as cell death at 8 uM measured after 48 hrs by using PrestoBlue cell viability assay; assay type: functional
In short: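 COV362 cells in DMEM with 10% FBS and penicillin/streptomycin at 37 °C and 5% CO₂, seeded at 7500 per well. After 24 h, exposed 48 h to increasing drug concentrations diluted from a 30 mM stock. PrestoBlue (10% v/v) added for 40-45 min, fluorescence read at ex 560/em 590 nm. Cell-free blanks subtracted, viability relative to vehicle. Two independent experiments, five wells per concentration.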

DU-145 [19] = test: Cytotoxicity against human DU-145 cells assessed as cell death at 4 to 8 uM measured after 48 hrs in presence of MX1013 pan-caspase inhibitor; settings: dose 4-8 µM
MIA PaCa-2 [20] = test: Cytotoxicity against human MIAPaCa-2 cells assessed as cell death up to 10 uM measured after 48 hrs; assay type: functional, cell-based; in short: as §1
DU-145 [21] = test: Cytotoxicity against human DU-145 cells assessed as cell death up to 10 uM measured after 48 hrs; assay type: functional, cell-based; in short: as §2
JIMT-1 [22] = test: Cytotoxicity against human JIMT-1 cells assessed as cell death up to 10 uM measured after 48 hrs; assay type: functional, cell-based; in short: as §2
BT-474 [23] = test: Cytotoxicity against human BT-474 cells assessed as cell death up to 10 uM measured after 48 hrs; assay type: functional, cell-based; in short: as §3

In the case of `CCCCCCCCCCCCCCCCOC[C@H](CO[C@H]1O[C@H](CO)[C@H](N)[C@H](O)[C@H]1N)OC`, the CC50 (MIA PaCa-2 [1]) is reported as 6.5 µM, the CC50 (DU-145 [2]) is reported as 6.3 µM and the CC50 (JIMT-1 [3]) is reported as 5 µM. The CC50 (BT-474 [4]) was > 10 µM.
In the case of `CCCCCCCCCCCCCCCCOC[C@H](CO[C@@H]1O[C@H](CN)[C@H](N)[C@H](O)[C@H]1N)OC`, the CC50 (MIA PaCa-2 [1]) is reported as 4.5 µM, the CC50 (DU-145 [2]) is reported as 3.3 µM and the CC50 (JIMT-1 [3]) is reported as 3.8 µM. For the same molecule, the CC50 (BT-474 [4]) was 5.6 µM, the “Ratio IC50” value [5] was 2 and the “Ratio IC50” value [6] was 2. For the same molecule, the “Ratio IC50” value [7] was 2, the Activity (MIA PaCa-2 [8]) was “Active” and the Activity (DU-145 [9]) was “Active”. The Activity (JIMT-1 [10]) was “Active”, the Activity (BT-474 [11]) was “Active” and the CC50 (MDA-MB-231) was 6.5 µM. For the same molecule, the CC50 [12] was 5.5 µM, the CC50 [13] was 3.1 µM and the CC50 (OVCAR-3 [14]) was 2.6 µM. It also gave a CC50 (HepG2 [15]) of 3.6 µM, a CC50 (BXPC-3) of 2.6 µM and an Activity (OVCAR-3 [16]) of 100%. The Activity (HepG2 [17]) was 100%, the Activity [18] was 100% and the Activity (DU-145 [19]) was “Active”.
Work on `CCCCCCCCCCCCCCCCOC[C@H](CN)O[C@H]1O[C@H](CO)[C@H](N)[C@H](O)[C@H]1N` yielded a CC50 (MIA PaCa-2 [1]) of 8.1 µM, a CC50 (DU-145 [2]) of 8.2 µM and a CC50 (JIMT-1 [3]) of 6.3 µM. It also gave a CC50 (BT-474 [4]) of 7.4 µM.
For `CCCCCCCCCCCCCCCCOC[C@H](CO[C@H]1O[C@H](CN)[C@H](O)[C@H](O)[C@H]1N)OC`, the CC50 (MIA PaCa-2 [1]) was 6.6 µM, the CC50 (DU-145 [2]) was 5.5 µM and the CC50 (JIMT-1 [3]) was 4.9 µM. For the same molecule, the CC50 (BT-474 [4]) was 6.9 µM, the “Ratio IC50” value [5] was 1.5 and the “Ratio IC50” value [6] was 1.5. The “Ratio IC50” value [7] was 1.5.
With `COc1cccc2c1C(=O)c1c(O)c3c(c(O)c1C2=O)C[C@@](O)(C(=O)CO)C[C@@H]3O[C@H]1C[C@H](N)[C@H](O)[C@H](C)O1` the Activity (MIA PaCa-2 [20]) was “inactive”, the Activity (DU-145 [21]) was “inactive” and the Activity (JIMT-1 [22]) was “inactive”. For the same molecule, the Activity (BT-474 [23]) was “inactive”.
In the case of `CCCCCCCCCCCCCCCCOC[C@H](CN)O[C@@H]1O[C@H](CO)[C@H](N)[C@H](O)[C@H]1N`, the CC50 (MIA PaCa-2 [1]) is reported as 7.4 µM, the CC50 (DU-145 [2]) is reported as > 10 µM and the CC50 (JIMT-1 [3]) is reported as 8.9 µM. For the same molecule, the CC50 (BT-474 [4]) was > 10 µM.
For `CCCCCCCCCCCCCCCCOC[C@H](CO[C@@H]1O[C@H](CO)[C@H](N)[C@H](O)[C@H]1N)OC`, the CC50 (MIA PaCa-2 [1]) was 7.8 µM, the CC50 (DU-145 [2]) was 6.6 µM and the CC50 (JIMT-1 [3]) was 5.8 µM. The CC50 (BT-474 [4]) was > 10 µM.
For `CCCCCCCCCCCCCCCCOC[C@H](CO[C@H]1O[C@H](CO)[C@H](O)[C@H](O)[C@H]1N)OC`, the CC50 (MIA PaCa-2 [1]) was 10 µM, the CC50 (DU-145 [2]) was 10.9 µM and the CC50 (JIMT-1 [3]) was 9.9 µM. For the same molecule, the CC50 (BT-474 [4]) was > 20 µM.
Molecule `CCCCCCCCCCCCCCCCOC[C@H](CO[C@@H]1O[C@H](CN)[C@H](O)[C@H](O)[C@H]1N)OC` has a CC50 (MIA PaCa-2 [1]) of 7.5 µM, a CC50 (DU-145 [2]) of 6.6 µM and a CC50 (JIMT-1 [3]) of 5.7 µM. For the same molecule, the CC50 (BT-474 [4]) was 6.4 µM, the “Ratio IC50” value [5] was 1.5 and the “Ratio IC50” value [6] was 1.5. The “Ratio IC50” value [7] was 1.5.
In the case of `CCCCCCCCCCCCCCCCOC[C@H](CO[C@H]1O[C@H](CN)[C@H](N)[C@H](O)[C@H]1N)OC`, the CC50 (MIA PaCa-2 [1]) is reported as 5.3 µM, the CC50 (DU-145 [2]) is reported as 6.7 µM and the CC50 (JIMT-1 [3]) is reported as 5.4 µM. It also gave a CC50 (BT-474 [4]) of 8 µM.
